Source: ChEMBL document CHEMBL1157681 (Bioorg Med Chem, 2010)
Activity calls are given as the source filed them. The rule behind the calls is not given here.

What was measured:
MCF7 [1] = experiment: Antiproliferative activity against human MCF7 cells after 72 hrs by MTS/PMS assay; assay type: functional, cell-based; details: MCF7, 72 h
In short: (§1)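 Cells grown at 37 °C in humidified 5% CO2, seeded at 2000/well and left to attach overnight. Compound added at varying concentrations in DMSO (1% final) for 72 h. Viable cells read by MTS/PMS, normalized to 1% DMSO wells as 100% proliferation. IC50 taken from separate experiments run in triplicate.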

SK-BR-3 [2] = experiment: Antiproliferative activity against human SKBR3 cells after 72 hrs by MTS/PMS assay; assay type: functional, cell-based; details: SK-BR-3, 72 h; in short: as §1
[3] = target: Heat shock protein HSP 90-beta (Homo sapiens) (UniProt P08238); experiment: Inhibition of HSP90 in human MCF7 cells assessed as induction of HSP90 client protein Her2 degradation after 24 hrs by Western blot analysis; assay type: cell-based
In short: (§2)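 MCF-7 cells exposed 24 h to various concentrations in DMSO (1% final) or vehicle. Cells lysed in RIPA with 1 mM PMSF, 2 mM orthovanadate and protease inhibitors, 1 h on ice, then clarified at 14000g for 10 min at 4 °C; protein by BCA. 20 μg protein run under reducing conditions, blotted to nitrocellulose, probed with specific antibodies plus HRP secondary, read by chemiluminescence; β-actin also probed.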

[4] = target: Heat shock protein HSP 90-beta (Homo sapiens) (UniProt P08238); experiment: Inhibition of HSP90 in human MCF7 cells assessed as induction of HSP90 client protein cRaf degradation after 24 hrs by Western blot analysis; assay type: cell-based; in short: as §2
MCF7 [5] = experiment: Inhibition of heat shock response-induced increase in HSP90 protein level in human MCF7 cells at 1 to 100 uM after 24 hrs by Western blot analysis; assay type: functional, cell-based
SK-BR-3 [6] = experiment: Ratio of IC50 for human SK-BR-3 cells to IC50 for human MCF7 cells; assay type: functional

Heat shock protein HSP 90-beta (Homo sapiens), sequence (P08238 whole entry): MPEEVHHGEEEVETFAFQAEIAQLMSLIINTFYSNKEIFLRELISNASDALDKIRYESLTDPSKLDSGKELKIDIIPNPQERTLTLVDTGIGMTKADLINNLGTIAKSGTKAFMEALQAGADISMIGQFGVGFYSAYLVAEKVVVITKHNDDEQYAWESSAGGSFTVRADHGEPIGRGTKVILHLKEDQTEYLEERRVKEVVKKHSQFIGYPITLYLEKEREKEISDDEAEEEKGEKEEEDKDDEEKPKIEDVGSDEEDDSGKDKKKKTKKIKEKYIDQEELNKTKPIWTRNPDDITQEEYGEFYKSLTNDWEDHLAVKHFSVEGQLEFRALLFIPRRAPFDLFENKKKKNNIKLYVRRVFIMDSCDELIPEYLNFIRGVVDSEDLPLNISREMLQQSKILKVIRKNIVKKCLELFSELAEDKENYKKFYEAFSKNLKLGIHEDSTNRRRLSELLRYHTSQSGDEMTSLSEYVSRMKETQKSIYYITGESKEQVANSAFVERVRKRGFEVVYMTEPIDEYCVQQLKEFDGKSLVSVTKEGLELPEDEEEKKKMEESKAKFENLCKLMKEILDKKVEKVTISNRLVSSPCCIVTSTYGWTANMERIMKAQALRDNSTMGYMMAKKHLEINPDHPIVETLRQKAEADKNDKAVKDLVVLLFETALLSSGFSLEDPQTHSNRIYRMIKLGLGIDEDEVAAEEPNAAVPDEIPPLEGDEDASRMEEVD

IC50 (MCF7 [1])	IC50 (SK-BR-3 [2])	Activity [3]	Activity [4]	Compound	inhibition (MCF7 [5])	Ratio IC50 (SK-BR-3 [6])
70 µM	> 100 µM			O=c1c(-c2ccc3c(c2)OCO3)coc2cc(O)cc(O)c12		
49.2 µM	> 100 µM			CC(C)=CCc1cc2c(=O)c(-c3ccc4c(c3)OCO4)coc2c(C)c1O		
> 100 µM	> 100 µM			CO[C@@H]1[C@@H](O)[C@@H](O)[C@H](Oc2cc(O)c3c(=O)c(-c4ccc5c(c4)OCO5)coc3c2)OC1(C)C		
9.2 µM	18 µM			CO[C@@H]1[C@@H](O)[C@@H](O)[C@H](Oc2ccc3c(=O)c(-c4ccc5c(c4)OCO5)coc3c2)OC1(C)C		
13.1 µM	36.5 µM			CC(C)=CCc1cc2c(=O)c(-c3ccc4c(c3)OCO4)coc2cc1O		
93.7 µM	> 100 µM			CC(=O)Nc1coc2cc(OC(C)=O)cc(O)c2c1=O		
> 100 µM	> 100 µM			CC(=O)Nc1cc(=O)c2cc(OC(C)=O)ccc2o1		
> 100 µM	> 100 µM			CC(=O)Oc1ccc2c(=O)c(-c3ccc4c(c3)OCO4)coc2c1C		
> 100 µM	> 100 µM			Cc1c(O)ccc2c(=O)c(-c3ccc4c(c3)OCO4)coc12		
9.5 µM	18.4 µM			COc1cccc(-c2cc(C(=O)Nc3coc4cc(OC(C)=O)ccc4c3=O)ccc2OC)c1		
> 100 µM	> 100 µM			O=c1c(-c2ccc3c(c2)OCO3)coc2cc(O)ccc12 [PSEUDOBAPTOGENIN]		
> 100 µM	> 100 µM			CC(=O)Nc1coc2c(C)c(OC(C)=O)ccc2c1=O		
> 100 µM	> 100 µM			CC(=O)Oc1cc(O)c2c(=O)c(-c3ccc4c(c3)OCO4)coc2c1		
18.4 µM	21.4 µM			CO[C@@H]1[C@@H](O)[C@@H](O)[C@H](Oc2ccc3c(=O)c(-c4ccc5c(c4)OCO5)coc3c2C)OC1(C)C		
> 100 µM	> 100 µM			CC(=O)Nc1coc2cc(OC(C)=O)ccc2c1=O		
> 100 µM	> 100 µM			CC(=O)Nc1coc2cc(O)ccc2c1=O		
5.1 µM	3.3 µM			COc1cccc(-c2cc(C(=O)Nc3coc4cc(OC(C)=O)cc(O)c4c3=O)ccc2OC)c1		
4.8 µM	17 µM			COc1cccc(-c2cc(C(=O)Nc3coc4c(C)c(OC(C)=O)ccc4c3=O)ccc2OC)c1		
11.9 µM				CC(C)=CCc1c(O)cc2occ(-c3ccc4c(c3)OCO4)c(=O)c2c1O [DERRUBONE]		
8.6 µM	37.1 µM			COc1cccc(-c2cc(C(=O)Nc3coc4cc(O)ccc4c3=O)ccc2OC)c1		1.9
> 100 µM	> 100 µM			CC(=O)Oc1ccc2c(=O)c(-c3ccc4c(c3)OCO4)coc2c1		

Further lines, the compound ahead of its results:

Compound	IC50 (MCF7 [1])	IC50 (SK-BR-3 [2])	Activity [3]	Activity [4]	inhibition (MCF7 [5])	Ratio IC50 (SK-BR-3 [6])
CO[C@@H]1[C@@H](O)[C@@H](O)[C@H](Oc2ccc3c(=O)c(NC(C)=O)coc3c2)OC1(C)C	> 100 µM	> 100 µM				
CC(=O)Nc1coc2cc(O)cc(O)c2c1=O	> 100 µM	> 100 µM				
COc1cccc(-c2cc(C(=O)Nc3cc(=O)c4cc(O[C@@H]5OC(C)(C)[C@H](OC)[C@@H](O)[C@H]5O)ccc4o3)ccc2OC)c1	14.7 µM	33.8 µM				
CO[C@@H]1[C@@H](O)[C@@H](O)[C@H](Oc2ccc3oc(NC(C)=O)cc(=O)c3c2)OC1(C)C	> 100 µM	> 100 µM				
COc1cccc(-c2cc(C(=O)Nc3coc4cc(O[C@@H]5OC(C)(C)[C@H](OC)[C@@H](O)[C@H]5O)cc(O)c4c3=O)ccc2OC)c1	23.6 µM	19.4 µM				
CC(=O)Nc1cc(=O)c2cc(O)ccc2o1	> 100 µM	> 100 µM				
COc1cccc(-c2cc(C(=O)Nc3cc(=O)c4cc(OC(C)=O)ccc4o3)ccc2OC)c1	> 100 µM	> 100 µM				
CC(=O)Nc1coc2c(C)c(O)ccc2c1=O	> 100 µM	> 100 µM				
CO[C@@H]1[C@@H](O)[C@@H](O)[C@H](Oc2ccc3c(=O)c(NC(C)=O)coc3c2C)OC1(C)C	> 100 µM	> 100 µM				
COc1cccc(-c2cc(C(=O)Nc3coc4cc(O[C@@H]5OC(C)(C)[C@H](OC)[C@@H](O)[C@H]5O)ccc4c3=O)ccc2OC)c1	25.2 µM	29 µM	Dose-dependent effect	Dose-dependent effect	Active	
CO[C@@H]1[C@@H](O)[C@@H](O)[C@H](Oc2ccc3cc(NC(=O)CCCCC(=O)Nc4cc5ccc(O[C@@H]6OC(C)(C)[C@H](OC)[C@@H](O)[C@H]6O)cc5oc4=O)c(=O)oc3c2)OC1(C)C		2 µM				
COc1cccc(-c2cc(C(=O)Nc3coc4c(C)c(O[C@@H]5OC(C)(C)[C@H](OC)[C@@H](O)[C@H]5O)ccc4c3=O)ccc2OC)c1	51.6 µM	46 µM				
COc1cccc(-c2cc(C(=O)Nc3cc(=O)c4cc(O)ccc4o3)ccc2OC)c1	10.5 µM	19.6 µM				
CO[C@@H]1[C@@H](O)[C@@H](O)[C@H](Oc2cc(O)c3c(=O)c(NC(C)=O)coc3c2)OC1(C)C	> 100 µM	> 100 µM				
COc1cccc(-c2cc(C(=O)Nc3coc4cc(O)cc(O)c4c3=O)ccc2OC)c1	9.7 µM	21.3 µM				1.9
COc1cccc(-c2cc(C(=O)Nc3coc4c(C)c(O)ccc4c3=O)ccc2OC)c1	4.9 µM	44.1 µM				1.9
